# Measured values pooled from the literature.
# Compare with care: the assays were run in different laboratories.
# MAL12: Alpha-glucosidase MAL12 (MAL12, Saccharomyces cerevisiae S288c, UniProt P53341)
# SQLE: Squalene monooxygenase (SQLE, Homo sapiens, UniProt Q14534)
# FABP1: Fatty acid-binding protein, liver (FABP1, Homo sapiens, UniProt P07148)
Compound,target,read-out,action,technique,pH,notes,IC50
CC(=O)C1=C(C)n2c(=O)c3ccccc3c(=O)n2C1c1cn(-c2ccccc2)nc1-c1ccccc1 (stereo not drawn),MAL12,enzyme activity,inhibitor,absorbance,,,15.4 µM
C[C@H]1CN(C(=O)Nc2ccc(C(F)(F)F)cc2)CCN1c1ccnc(Nc2ccc(O)cc2)n1,MAL12,enzyme activity,inhibitor,absorbance,pH 6.9,,3.71 µM
COc1cc(C2Oc3cc([C@H]4Oc5cc(O)cc(O)c5C(=O)[C@@H]4O)ccc3OC2CO)ccc1O (stereo partly drawn),SQLE,enzyme activity,inhibitor,radiometric,,,1.88 µM
NS(=O)(=O)c1ccc(-n2nc(C(=O)NN=Cc3ccc(O)cc3)cc2-c2ccccc2)cc1,"Focal adhesion kinase 1 (PTK2, Homo sapiens, UniProt Q05397)",enzyme activity,inhibitor,ELISA,,,17.1 µM
CNC(=O)[C@H](Cc1c[nH]c2ccccc12)NC(=O)[C@@H](CC(=O)NO)CC(C)C,"Disintegrin and metalloproteinase domain-containing protein 10 (ADAM10, Homo sapiens, UniProt O14672)",enzyme activity,inhibitor,,,,0.776 µM
CC(CN1CCN(CCOCCO)CC1)CN1c2ccccc2Sc2ccccc21 (stereo not drawn),SQLE,enzyme activity,inhibitor,absorbance,pH 7.4,with preincubation,10 µM
CCCOc1ccc2c(c1)O/C(=C\c1ccc(OC(C)(C)C(=O)O)c(F)c1)C2=O,FABP1,cell-free assay,inhibitor,fluorescence,pH 7.4,,9.2 µM
Cc1ccc(NC(=O)N2CCN(c3ccnc(Nc4ccc(Cl)cc4)n3)[C@H](C)C2)cc1,MAL12,enzyme activity,inhibitor,absorbance,pH 6.9,,7.78 µM
CCCCOc1ccc2c(c1)O/C(=C\c1cc(C)c(OC(C)(C)C(=O)O)c(C)c1)C2=O,FABP1,cell-free assay,inhibitor,fluorescence,pH 7.4,,5.3 µM
C[C@H]1CN(C(=O)Nc2ccc(C(F)(F)F)cc2)CCN1c1ccnc(Nc2cccc(O)c2)n1,MAL12,enzyme activity,inhibitor,absorbance,pH 6.9,,2.05 µM
CN1CCC(CNc2ccc3ncc(-c4cccc(OC(F)(F)F)c4)n3n2)CC1,"Alpha-1A adrenergic receptor (ADRA1A, Homo sapiens, UniProt P35348)",calcium signal,antagonist,,,,4.81 µM
CC(=O)C1=C(C)n2c(=O)c3ccccc3c(=O)n2C1c1cn(-c2ccccc2)nc1-c1ccc(O)cc1 (stereo not drawn),MAL12,enzyme activity,inhibitor,absorbance,,,494 µM
COc1ccc(Cl)cc1C(=O)NCCc1ccc(S(=O)(=O)NC(=O)NC2CCCCC2)cc1,"Solute carrier family 22 member 6 (SLC22A6, Homo sapiens, UniProt Q4U2R8, F442A)",transporter uptake,inhibitor,fluorescence,,,17.7 µM
CC1CN(C(=O)Nc2ccc(Cl)c(Cl)c2)CCN1c1ccnc(Nc2ccc(Cl)cc2)n1 (stereo not drawn),MAL12,enzyme activity,inhibitor,absorbance,pH 6.9,,2.41 µM
CCCOc1ccc2c(c1)O/C(=C\c1ccc(OCC(=O)O)cc1)C2=O,FABP1,cell-free assay,inhibitor,fluorescence,pH 7.4,,14.6 µM
N#Cc1ccc2c(c1)N(CCCN1CCC(O)CC1)c1ccccc1S2,SQLE,enzyme activity,inhibitor,absorbance,pH 7.4,with preincubation,1.55 µM
Cc1cc2c(cc1C)N[C@H](c1ccccc1)[C@@H](O)C(=O)N2,"Cyclin-dependent kinase 5 (CDK5, Homo sapiens, UniProt Q00535)",enzyme activity,inhibitor,ELISA,,,0.663 µM
CCCOc1ccc2c(c1)O/C(=C\c1ccc(OC(C)(C)C(=O)O)c(C)c1)C2=O,FABP1,cell-free assay,inhibitor,fluorescence,pH 7.4,,5.8 µM
CC1(C)CC(=O)C2=C(C1)n1c(=O)c3ccccc3c(=O)n1C2c1cn(-c2ccccc2)nc1-c1ccc(O)cc1 (stereo not drawn),MAL12,enzyme activity,inhibitor,absorbance,,,108 µM
O=C(O)[C@H]1O[C@@H](Oc2cc3oc(-c4ccccc4)cc(=O)c3c(O)c2O)[C@H](O)[C@@H](O)[C@@H]1O,SQLE,enzyme activity,inhibitor,radiometric,,,2.5 µM
Cc1cc(/C=C2\Oc3cc(OCC(C)C)ccc3C2=O)cc(C)c1OC(C)(C)C(=O)O,FABP1,cell-free assay,inhibitor,fluorescence,pH 7.4,,4.8 µM
CC[N+](CC)(CC)Cc1ccccc1.CC[N+](CC)(CC)Cc1ccccc1.[Br][Co-2]([Br])([Br])[Br],"Tyrosine-protein phosphatase non-receptor type 1 (PTPN1, Homo sapiens, UniProt P18031)",enzyme activity,inhibitor,,,,10.9 µM
CCCOc1ccc2c(c1)O/C(=C\c1cc(C)c(OC(C)(C)C(=O)O)c(C)c1)C2=O,FABP1,cell-free assay,inhibitor,fluorescence,pH 7.4,,4.8 µM
C[C@H]1CN(C(=O)Nc2ccc(C(F)(F)F)cc2)CCN1c1ccnc(Nc2ccc(Cl)cc2)n1,MAL12,enzyme activity,inhibitor,absorbance,pH 6.9,,1.1 µM
Nc1ccn(C[C@@H](CO)OCP(=O)(O)O)c(=O)n1,"Solute carrier family 22 member 6 (SLC22A6, Homo sapiens, UniProt Q4U2R8, F438Y)",transporter uptake,inhibitor,fluorescence,,,1400 µM
O=c1cc(-c2ccc(O)cc2)oc2cc(O[C@@H]3O[C@H](CO)[C@@H](O)[C@H](O)[C@H]3O)cc(O)c12,SQLE,enzyme activity,inhibitor,radiometric,,,1.74 µM
COc1ccc(NC(=O)N2CCN(c3ccnc(Nc4ccc(Cl)cc4)n3)[C@H](C)C2)cc1,MAL12,enzyme activity,inhibitor,absorbance,pH 6.9,,23.4 µM
COc1ccc2c(c1)O/C(=C\c1cc(C)c(OC(C)(C)C(=O)O)c(C)c1)C2=O,FABP1,cell-free assay,inhibitor,fluorescence,pH 7.4,,9 µM
C[C@H]1CN(C(=O)Nc2ccc(C(F)(F)F)cc2)CCN1c1ccnc(Nc2ccccc2Cl)n1,MAL12,enzyme activity,inhibitor,absorbance,pH 6.9,,4.21 µM
O=c1cc(-c2ccccc2)oc2cc(O)cc(O)c12,SQLE,enzyme activity,inhibitor,radiometric,,,4.47 µM
